We go through 4 compounds from article PMC5242172 (Pharmacology Research & Perspectives, 2016).

Data set [1] concerns NCI-H23 cells. Kind of data set: Cellular oxygen consumption rate. It is filed as cell-based, human. Particulars: NCI-H23, 1 h after drug.
In data set [2] the test system is NCI-H23 cells. Nature of the data set: Cellular ATP measurement. It is filed as cell-based, human. Particulars: NCI-H23, 6 h of treatment. The essentials:
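NCI-H23 cells in RPMI 1640 with 5% FBS were plated at 1–2 × 10^5 cells/mL and incubated overnight at 37°C, 5% CO2. Test compound diluted in medium was added for 6 h, with final DMSO below 1%. Lysis buffer and substrate were added, and luciferase-based luminescence was read. ATP was expressed as % of solvent-treated wells; mean ± SEM, n = 3.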

The target in data set [3] is bovine heart mitochondrial complex I (Bos taurus, UniProt P03887+P17694+P42026). Kind of data set: Complex I activity. In kind it is biochemical.
Sequence of bovine heart mitochondrial complex I (P03887 whole entry): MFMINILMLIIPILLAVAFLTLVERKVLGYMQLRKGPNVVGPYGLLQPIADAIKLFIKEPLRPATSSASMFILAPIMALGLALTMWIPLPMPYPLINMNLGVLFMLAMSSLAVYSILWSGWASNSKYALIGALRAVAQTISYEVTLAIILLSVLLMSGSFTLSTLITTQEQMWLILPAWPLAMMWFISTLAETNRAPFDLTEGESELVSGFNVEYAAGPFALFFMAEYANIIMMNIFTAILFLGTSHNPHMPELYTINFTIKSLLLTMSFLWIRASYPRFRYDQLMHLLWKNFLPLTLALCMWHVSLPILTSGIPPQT
Sequence of bovine heart mitochondrial complex I (P42026 38-216): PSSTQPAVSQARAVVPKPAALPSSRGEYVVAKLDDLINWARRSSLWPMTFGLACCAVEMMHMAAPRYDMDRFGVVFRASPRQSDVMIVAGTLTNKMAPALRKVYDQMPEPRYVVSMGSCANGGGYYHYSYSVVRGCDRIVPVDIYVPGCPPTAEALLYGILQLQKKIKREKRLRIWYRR
Sequence of bovine heart mitochondrial complex I (P17694 34-463): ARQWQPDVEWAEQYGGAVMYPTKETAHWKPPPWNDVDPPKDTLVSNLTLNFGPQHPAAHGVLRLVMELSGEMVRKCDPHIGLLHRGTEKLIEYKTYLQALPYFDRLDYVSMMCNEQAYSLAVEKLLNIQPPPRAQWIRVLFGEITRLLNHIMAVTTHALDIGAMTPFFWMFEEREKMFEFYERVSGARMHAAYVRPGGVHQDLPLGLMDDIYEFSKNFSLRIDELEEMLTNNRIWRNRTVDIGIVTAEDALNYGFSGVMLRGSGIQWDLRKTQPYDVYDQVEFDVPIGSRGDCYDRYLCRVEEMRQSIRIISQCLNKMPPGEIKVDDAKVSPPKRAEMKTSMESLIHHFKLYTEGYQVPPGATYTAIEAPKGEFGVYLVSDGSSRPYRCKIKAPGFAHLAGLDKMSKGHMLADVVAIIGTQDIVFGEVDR
Data set [4] concerns panel of 39 human cancer cell lines (JFCR39). Kind of data set: Growth inhibition profile, summary over the JFCR39 panel. In kind it is cell-based.
Data set [5] relates to mitochondrial complexes (complex II–V). Kind of data set: Activities of OxPhos complexes II-V. In kind it is biochemical. Particulars: II + III, IV, V (Fig. S2).
Data set [6] has as its system NCI-H23 cells. Kind of data set: Viable cell number. Particulars: NCI-H23, 6 h of treatment. In kind it is cell-based, human. The essentials: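 NCI-H23 cells were grown in RPMI 1640 with 5% FBS at 37°C, 5% CO2, and exposed to test compound (DMSO stocks 10 or 100 mmol/L) for 6 h. Viable cells were counted by trypan blue exclusion on an automated cell counter and expressed as % of nontreated control; mean ± SEM, n = 3.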

Data set [7] relates to mitochondrial DNA-deficient (ρ0) NCI-H23 cells. Kind of data set: Growth of ρ0 versus ρ+ cells, sulforhodamine B assay. To be noted: NCI-H23 ρ0 vs ρ+, 48 h. It is filed as cell-based, human. In general terms: In SRB staining, fixed cells bind dye roughly in proportion to their protein.
Data set [8] relates to xenograft tumors. To be noted: ref Kojima et al. 2014; cited from earlier work.

SMILES strings stand for the structures. Read-outs that look alike come from different tables or passages of the source.

As for `C=C(C)[C@H]1Cc2c(ccc3c2O[C@@H]2COc4cc(OC)c(OC)cc4[C@@H]2C3=O)O1` [Rotenone, reference compound], in data set [1], the “effect on cellular oxygen consumption rate” value was “inhibited the oxygen consumption of NCI‐H23 cells in a dose‐dependent manner”.

As to `CN(C)c1cccc2c(S(=O)(=O)NCCCCCCCCC[C@@H](O)[C@H]3CC[C@H]([C@H](O)CCCCCCCCCCNC(=O)c4ccsc4)O3)cccc12` [JCI-13291, N‐[(R)‐11‐((2R,5R)‐5‐{(R)‐10‐[5‐(Dimethylamino)naphthalene‐1‐sulfonamido]‐1‐hydroxydecyl}tetrahydrofuran‐2‐yl)‐11‐hydroxyundecyl]thiophene‐3‐carboxamide], the “effect on cellular oxygen consumption rate” value in data set [1] is reported as “inhibited the aerobic aspiration of NCI‐H23 cells”. Further, the “effect on intracellular ATP content” value in data set [2] is on record as “depleted intracellular ATP content”.

`COc1cc2c(cc1OC)[C@@H]1C(=O)c3ccc4c(c3O[C@@H]1CO2)C=CC(C)(C)O4` [Deguelin, reference compound]: it took 40 nM to reach half-maximal inhibition in data set [3] (IC50).

For `CCCCCCCCCCCC[C@@H](O)[C@H]1CC[C@H]([C@H](O)CCCCCCCCCCNC(=O)c2ccsc2)O1` [JCI-20679, N‐((R)‐11‐Hydroxy‐11‐{(2R,5R)‐5‐[(R)‐1‐hydroxytridecyl]tetrahydrofuran‐2‐yl}undecyl)thiophene‐3‐carboxamide], in data set [4] (48 h, read-out: MG-MID, the mean of log GI50 values for 39 cell lines (converted)), the GI50 is 2750 nM. Further, in data set [4] (read-out: mean GI50 within the JFCR39 panel), the 50% growth inhibitory concentration (GI50) was 2750 nM. The compound also had a 50% inhibitory concentration (IC50) in data set [3] of 170 nM. Also, in data set [3] (ratio of IC50 values), the “complex I inhibition, activity relative to rotenone” value is given as “seven times less activity than rotenone”; the “complex I inhibition, times greater activity than phenformin” value worked out at 6000 times; the “complex I inhibition, times greater activity than solamin” value is listed as 30 times. Moreover, the “inhibition of mitochondrial complexes II–V” value in data set [5] is on record as “None of the other mitochondrial complexes (complex II–V) were inhibited”. For the same compound, in data set [1], the “effect on cellular oxygen consumption rate” value is listed as “inhibited the oxygen consumption of NCI‐H23 cells in a dose‐dependent manner”. Also, the “effect on intracellular ATP content” value in data set [2] is recorded as “ATP depletion by JCI‐20679 in a dose‐dependent manner”. The viable cell number entry in data set [6] is “hardly changed”. For the same compound, in data set [7], the “sensitivity of ρ0 cells compared with ρ+ cells” value was “more resistant”. In data set [8], the “antitumor activity in mouse xenograft models” value is recorded as “more potent antitumor activity than solamin” and the “side effects in mouse xenograft models” value is recorded as “no severe side effects”.

By IC50 is commonly meant the point on the concentration scale where inhibition reaches its midpoint. Read a low IC50 as higher potency. By GI50 is commonly meant the concentration giving 50% growth inhibition.
